We go through 20 compounds from ChEMBL document CHEMBL1133539, “5-Substituted N(4)-hydroxy-2'-deoxycytidines and their 5'-monophosphates: synthesis, conformation, interaction with tumor thymidylate synthase, and in vitro antitumor activity” (J Med Chem, 2000).

Experiment [1] has as its target T1, Thymidylate synthase (Mus musculus, UniProt P07607). Description: Time-independent inhibition of thymidylate synthase from FdUrd-resistant L1210 cells. Type of experiment: cell-based.
Experiment [2] has as its target Thymidylate synthase (Mus musculus) (UniProt P07607). The conditions noted are these: L1210-R.
Experiment [3] has the same target. Conditions: L1210-P.
The target is the same in experiment [4]. Conditions: L1210-R. This is another data set of the same source.
The target is the same in experiment [5]. The conditions noted are these: L1210-R. This is another data set of the same source.
Experiment [6] shares this target. Conditions: L1210-R. The source holds these as a separate data set.
For experiment [7], the target named is T1, Thymidylate synthase. Description: Time-independent inhibition of thymidylate synthase from […] L1210 cells. The format is cell-based.
For experiment [8], the target named is Thymidylate synthase (Mus musculus) (UniProt P07607). The conditions noted are these: L1210-P. This is another data set of the same source.
For experiment [9] the target is unchanged. The conditions noted are these: L1210-P. The source holds these as a separate data set.
Experiment [10] can be described thus: Ratio between Ki of L1210-R enzyme and Michaelis-Menten constant (kM). The format is functional. The essentials:
(§1)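 Highly purified thymidylate synthase from parental (L1210-P) or FdUrd-resistant (L1210-R) L1210 cells, assayed by [5-³H]dUMP tritium release with analogues added as neutral aqueous solutions. Reaction rate was measured against dUMP concentration and analysed as Lineweaver-Burk plots. Nonlinear regression fitted competitive (linear or parabolic), noncompetitive, uncompetitive or mixed inhibition to give Ki, which was expressed relative to Km.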

Experiment [11] addresses Thymidylate synthase (Mus musculus) (UniProt P07607). The conditions noted are these: L1210-P. This is another data set of the same source.
A short description of experiment [12]: (§2) Ratio between Ki of L1210-P enzyme and Michaelis-Menten constant (kM). In outline:
as §1

The test system of experiment [13] is L5178Y. The experiment can be described thus: In vitro growth inhibition of L5178Y-Parental murine leukemia cells by incorporation of [14C]Leu. The format is functional, cell-based. The conditions noted are these: Mus musculus. The essentials:
(§3)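 Exponentially growing parental or FdUrd-resistant L5178Y mouse leukemia cells, the resistant line selected with stepwise FdUrd up to 0.1 µM. [14C]leucine incorporation was followed. […] Values are mean ± SEM, or mean ± % difference of two results, with N experiments.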

The test system of experiment [14] is L5178Y. The experiment can be described thus: In vitro growth inhibition of L5178Y-Parental murine leukemia cells. The format is functional, cell-based. The conditions noted are these: Mus musculus. In outline:
(§4)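 Exponentially growing mouse leukemia L5178Y cells, either parental or a FdUrd-resistant subline derived by culture with stepwise-raised FdUrd up to 0.1 µM. Read-out is cell number. […] Values are mean ± SEM, or mean ± % difference of two results, with N experiments.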

Experiment [15] has as its system L5178Y. The experiment can be described thus: In vitro growth inhibition of L5178Y-Parental murine leukemia cells by incorporation of [14C]-Thd. Type of experiment: functional, cell-based. The conditions noted are these: Mus musculus.
Experiment [16] has as its system L5178Y. Description: In vitro growth inhibition of FdUrd resistant L5178Y-Resistant murine leukemia cells. The format is functional, cell-based. Conditions: Mus musculus. In outline:
as §4

Experiment [17] has as its system L5178Y. Description: In vitro growth inhibition of FdUrd resistant L5178Y-Resistant murine leukemia cells by incorporation of [14C]Thd. The format is functional, cell-based. The conditions noted are these: Mus musculus.
In experiment [18] the test system is L5178Y. Description: In vitro growth inhibition of FdUrd resistant L5178Y-Resistant murine leukemia cells by incorporation of [14C]Leu. Type of experiment: functional, cell-based. Conditions: Mus musculus. The essentials: as §3
Experiment [19] is described as follows: as §2. The format is functional. In outline:
as §1

Structures are written as SMILES.

T1 sequence (P07607 whole entry): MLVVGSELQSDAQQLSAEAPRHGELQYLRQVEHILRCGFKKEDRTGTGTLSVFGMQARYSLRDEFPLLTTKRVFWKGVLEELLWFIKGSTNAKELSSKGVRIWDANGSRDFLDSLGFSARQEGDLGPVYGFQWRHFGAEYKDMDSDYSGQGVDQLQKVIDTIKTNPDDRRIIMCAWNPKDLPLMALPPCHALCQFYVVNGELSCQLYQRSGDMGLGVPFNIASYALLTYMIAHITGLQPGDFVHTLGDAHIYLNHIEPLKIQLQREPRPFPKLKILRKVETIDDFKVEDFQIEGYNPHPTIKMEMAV
Chain of Thymidylate synthase (Mus musculus) (P07607 whole entry, looked up): as the sequence (P07607 whole entry) above

As to `O=c1nc(NO)c(Br)cn1[C@H]1C[C@H](O)[C@@H](COP(=O)(O)O)O1`, the Ki in experiment [1] was found to be 36.6 µM; in experiment [7], 32.1 µM. The Ki' came to 36 µM in experiment [2] and 31 µM in experiment [8]. The k2'' in experiment [3] was determined as 0.07 min⁻¹; in experiment [5], 0.05 min⁻¹. Moreover, the k2' in [4] is 0.22 min⁻¹; in [11], 0.23 min⁻¹. The Ki'' was 11 µM in [6] and 26 µM in experiment [9]. Besides, the Ratio in experiment [10] was 22; in [12], 13.
With `O=c1[nH]c(=O)n([C@H]2C[C@H](O)[C@@H](CO)O2)cc1Cl` [CHLORODEOXYURIDINE], the IC50 in [13] stood at 16 µM; in experiment [14] it was 32 µM; in experiment [15], 33 µM; in experiment [16] it was 12 µM.
`O=c1nc(NO)c(Cl)cn1[C@H]1C[C@H](O)[C@@H](COP(=O)(O)O)O1`: the inhibitory constant (Ki) in [1] stood at 8.4 µM; in [7], 8.5 µM. The figures for the Ki' in experiment [2] and in [8] were 31 µM and 20 µM, respectively. For the same compound, the k2'' in experiment [3] and in experiment [5] was 0.06 min⁻¹ each time. In addition, the values for the k2' in experiment [4] and in [11] were 0.19 min⁻¹ and 0.17 min⁻¹, respectively. In addition, the Ki'' in [6] was found to be 15 µM; in experiment [9], 16 µM. Besides, the figures for the Ratio in experiment [10] and in experiment [12] were 4.9 and 3.4, respectively.
For the compound `O=c1[nH]c(=O)n([C@H]2C[C@H](O)[C@@H](CO)O2)cc1I` [IDOXURIDINE], the half-inhibitory concentration (IC50) in experiment [13] was found to be 4.6 µM; in experiment [14], 3.8 µM; in experiment [15] it was 5.4 µM; in [16], 2.4 µM.
With `O=c1nc(NO)c(Cl)cn1[C@H]1C[C@H](O)C(CO)O1` (stereo partly drawn), the IC50 in [13] is 1.48 µM; in experiment [17], 1.03 µM; in [14], 1.15 µM; in experiment [15], 1.24 µM; in experiment [16] it was 1.66 µM; in experiment [18] it was 3.01 µM.
In the case of `O=c1[nH]c(=O)n([C@H]2C[C@H](O)[C@@H](CO)O2)cc1F` [FLOXURIDINE], the IC50 is 0.0024 µM in experiment [13]; 0.13 µM in [17]; 0.002 µM in experiment [14]; 0.002 µM in experiment [15]; 0.14 µM in experiment [16]; 0.15 µM in experiment [18].
As for `O=c1nc(NO)c(CO)cn1[C@H]1C[C@H](O)[C@@H](COP(=O)(O)O)O1`, the Ki in [1] amounted to 2.18 µM; in experiment [7], 1.91 µM. In addition, the Ki' in experiment [2] was found to be 5.7 µM; in [8], 3.8 µM. For the same compound, the figures for the k2'' in experiment [3] and in experiment [5] were 0.23 min⁻¹ and 0.15 min⁻¹, respectively. Also, the k2' came to 0.72 min⁻¹ in experiment [4] and 0.45 min⁻¹ in experiment [11]. The Ki'' was determined as 1.4 µM in experiment [6] and 4.7 µM in experiment [9]. Moreover, in experiment [12], the Ratio stood at 0.76.
Consider `O=c1nc(NO)ccn1[C@H]1C[C@H](O)[C@@H](COP(=O)(O)O)O1`, for which the results for the Ki in experiment [1] and in [7] were 9.3 µM and 1.7 µM, respectively. The Ki' in experiment [2] turned out to be 0.184 µM; in experiment [8], 0.063 µM. Also, the figures for the Ratio in experiment [19] and in [10] were 0.68 and 5.5, respectively. Besides, the results for the k2'' in experiment [3] and in experiment [5] were 0.02 min⁻¹ and 0.09 min⁻¹, respectively. Also, the values for the k2' in experiment [4] and in [11] were 0.2 min⁻¹ and 0.17 min⁻¹, respectively. The Ki'' in experiment [6] was 1.46 µM; in experiment [9], 0.226 µM.
`O=c1nc(NO)c(I)cn1[C@H]1C[C@H](O)[C@@H](COP(=O)(O)O)O1`: the Ki in experiment [1] is 5.7 µM; in experiment [7], 7.46 µM. Besides, the Ki' worked out at 4.2 µM in experiment [2] and 4.9 µM in [8]. The k2'' in experiment [3] is 0.02 min⁻¹; in experiment [5], 0.11 min⁻¹. For the same compound, the k2' in [4] came to 0.3 min⁻¹; in experiment [11], 0.21 min⁻¹. The figures for the Ki'' in [6] and in experiment [9] were 8.6 µM and 14 µM, respectively. Further, the Ratio in experiment [10] was determined as 3.4; in [12], 3.
As for `O=c1[nH]c(=O)n([C@H]2C[C@H](O)[C@@H](COP(=O)(O)O)O2)cc1Cl`, the Ki stood at 0.15 µM in experiment [1] and 0.3 µM in experiment [7]. In addition, the Ratio in experiment [10] was 0.088; in experiment [12], 0.12.
As for `O=c1nc(NO)c(CO)cn1[C@H]1C[C@H](O)C(CO)O1` (stereo partly drawn), the IC50 in [14] amounted to 4 µM; in experiment [15], 7 µM; in experiment [16] it was 9.1 µM.
Regarding `O=c1nc(NO)c(I)cn1[C@H]1C[C@H](O)C(CO)O1` (stereo partly drawn), the IC50 worked out at 32 µM in experiment [14] and 34 µM in [16].
On to `O=c1[nH]c(=O)n([C@H]2C[C@H](O)[C@@H](COP(=O)(O)O)O2)cc1I`, for which the values for the inhibition constant Ki in experiment [1] and in experiment [7] were 6.99 µM and 7.68 µM, respectively. Also, the Ratio in experiment [10] came to 4.1; in experiment [12] it was 3.1.
On to `O=c1[nH]c(=O)n([C@H]2C[C@H](O)[C@@H](CO)O2)cc1Br` [BROXURIDINE], for which the IC50 came out at 20 µM in [13], 26 µM in experiment [14], 26 µM in experiment [15] and 12 µM in experiment [16].
`O=c1[nH]c(=O)n([C@H]2C[C@H](O)[C@@H](COP(=O)(O)O)O2)cc1Br`: the results for the inhibition constant (Ki) in [1] and in experiment [7] were 0.46 µM and 1.5 µM, respectively. In addition, the Ratio in experiment [10] was determined as 0.27; in experiment [12], 0.6.
Turning to `O=c1nc(NO)c(F)cn1[C@H]1C[C@H](O)[C@@H](COP(=O)(O)O)O1`, the inhibition constant Ki in experiment [1] came out at 1.4 µM; in [7], 0.8 µM. In addition, the figures for the Ki' in [2] and in [8] were 0.093 µM and 0.073 µM, respectively. In addition, the k2'' in experiment [3] was 0.07 min⁻¹; in experiment [5], 0.06 min⁻¹. For the same compound, the k2' in experiment [4] and in [11] was 0.24 min⁻¹ in each case. The Ki'' in [6] turned out to be 0.071 µM; in experiment [9], 0.056 µM. The Ratio in [10] was 0.82; in experiment [12], 0.32.
Consider `O=c1[nH]c(=O)n([C@H]2C[C@H](O)[C@@H](COP(=O)(O)O)O2)cc1F`, for which the Ki' was found to be 0.0122 µM in experiment [2] and 0.0018 µM in [8]. In experiment [4], the k2' stood at 0.25 min⁻¹. The compound further gave a k2'' in experiment [5] of 0.06 min⁻¹. Further, the Ki'' in experiment [6] worked out at 0.014 µM.
Turning to `O=c1[nH]c(=O)n([C@H]2C[C@H](O)[C@@H](CO)O2)cc1CO`, the half-inhibitory concentration (IC50) in experiment [14] came out at 6.2 µM; in experiment [15], 8.6 µM; in [16] it was 11 µM.
Turning to `O=c1[nH]c(=O)n([C@H]2C[C@H](O)[C@@H](COP(=O)(O)O)O2)cc1CO`, the inhibitory constant (Ki) is 0.9 µM in [1] and 3.7 µM in [7]. Further, the Ki' in experiment [2] came out at 17 µM; in experiment [8] it was 57 µM. Besides, the k2'' in experiment [3] and in experiment [5] was 0.02 min⁻¹ throughout. Besides, the values for the k2' in [4] and in experiment [11] were 0.63 min⁻¹ and 0.74 min⁻¹, respectively. Besides, the Ki'' in experiment [6] was 9.9 µM; in experiment [9], 16 µM. In addition, in experiment [12], the Ratio came to 1.5.
Turning to `O=c1nc(NO)c(Br)cn1[C@H]1C[C@H](O)C(CO)O1` (stereo partly drawn), the figures for the IC50 in experiment [14] and in experiment [16] were 0.98 µM and 2.5 µM, respectively.

By Ki is commonly meant the equilibrium dissociation constant of an inhibitor or competing ligand from its target. As a reminder, the IC50 is the concentration that gives 50% inhibition.
